Test results taken from ChEMBL document CHEMBL3286275, “Identification of 1-{2-[4-chloro-1'-(2,2-dimethylpropyl)-7-hydroxy-1,2-dihydrospiro[indole-3,4'-piperidine]-1-yl]phenyl}-3-{5-chloro-[1,3]thiazolo[5,4-b]pyridin-2-yl}urea, a potent, efficacious and orally bioavailable P2Y(1) antagonist as an antiplatelet agent” (Bioorg Med Chem Lett, 2014).
Converted amounts (≈) assume the structure as drawn.

Key:
Liver microsome [1] = assay: Metabolic stability in rat liver microsomes assessed as compound remaining; assay type: ADME
How it was run: (§1)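 Liver microsome stability: percent of compound remaining after incubation with […] (3 µM microsomes in some cases).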

Liver microsome [2] = assay: Metabolic stability in human liver microsomes assessed as compound remaining; assay type: ADME; how it was run: as §1
Platelet = assay: Inhibition of ADP-induced platelet aggregation in platelet-rich human plasma; assay type: functional
How it was run: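 Human platelet-rich plasma; aggregation triggered by 10 µM ADP; IC50 determined.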

P2Y purinoceptor 1 [3] = target: T1, P2Y purinoceptor 1 (Homo sapiens, UniProt P47900); assay: Antagonist activity at P2Y1 receptor in human platelets by FLIPR assay in presence of 2-methylthio-ADP
T1 sequence (P47900 whole entry): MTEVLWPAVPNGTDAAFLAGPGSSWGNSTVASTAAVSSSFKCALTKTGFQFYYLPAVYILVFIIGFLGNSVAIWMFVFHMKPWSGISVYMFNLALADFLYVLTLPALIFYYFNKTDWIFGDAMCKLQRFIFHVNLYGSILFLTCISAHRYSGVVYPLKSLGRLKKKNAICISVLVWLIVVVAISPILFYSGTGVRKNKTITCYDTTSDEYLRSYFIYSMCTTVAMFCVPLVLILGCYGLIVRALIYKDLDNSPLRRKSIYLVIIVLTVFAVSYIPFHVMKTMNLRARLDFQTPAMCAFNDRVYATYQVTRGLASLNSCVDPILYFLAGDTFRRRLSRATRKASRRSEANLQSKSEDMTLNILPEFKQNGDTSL
How it was run: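 Washed human platelets with endogenous P2Y1; calcium signalling read by FLIPR with reduced protein (~0.1% BSA); agonist 2-methylthio-ADP at 1 µM; IC50 given as mean ± SD.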

Rattus norvegicus [4] = assay: Toxicity in rat assessed as prolongation of cuticle bleeding time at 10 mg/kg, po relative to control; assay type: organism-based; parameters: dose 10 mg/kg, route oral; settings: in vivo
How it was run: (§2)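 Pentobarbital-anesthetized rats dosed by oral gavage 1 h before bleeding-time induction. Vehicle was 1 ml/kg of 10% N,N-dimethylacetamide/90% dextrose 5% water, and compound was given at 0.3, 1, 3 and 10 mg/kg. Cuticle and mesenteric bleeding times were measured and expressed as fold prolongation relative to vehicle. Group sizes were indicated per group.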

Rattus norvegicus [5] = assay: Toxicity in rat assessed as prolongation of mesentric bleeding time at 10 mg/kg, po relative to control; assay type: organism-based; parameters: dose 10 mg/kg, route oral; settings: in vivo; how it was run: as §2
Rattus norvegicus [6] = assay: Antithrombotic activity in pentobarbital anesthetized rat assessed as reduction in FeCl2-induced thrombus weight at 10 mg/kg, po administered 1 hr prior to FeCl2 challenge; assay type: functional; parameters: scale not given: the % may be the effect or the level left
How it was run: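 Pentobarbital-anesthetized rats; vehicle (1 ml/kg of 10% N,N-dimethylacetamide/90% dextrose 5% water) or 0.3, 1, 3, 10 mg/kg by oral gavage 1 h before FeCl2-induced carotid thrombosis or cuticle/mesenteric bleeding time. End points were thrombus weight and blood flow. Blood was drawn at the end of the thrombosis protocol for ex vivo aggregation. ID50 values derived; SEM reported.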

[7] = Aqueous solubility of the compound at pH 6.5; assay type: physicochemical; settings: aqueous medium
How it was run: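 Aqueous solubility taken on crystalline material: free base at pH 6.5, mono-methanesulfonic acid salt at pH 3.9.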

P2Y purinoceptor 1 [8] = target: T1, P2Y purinoceptor 1; assay: Binding affinity to P2Y1 receptor in human platelets
Liver microsome [9] = assay: Metabolic stability in human liver microsomes assessed as GSH adduct formation; assay type: ADME
How it was run: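 Human liver microsomes incubated with glutathione to detect reactive intermediates; GSH adduct (M+GSH) measured as percent.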

SMILES	Stability (Liver microsome [1])	Stability (Liver microsome [2])	IC50 (Platelet)	IC50 (P2Y purinoceptor 1 [3])	fold change (FC) (Rattus norvegicus [4])	fold change (FC) (Rattus norvegicus [5])	Activity (Rattus norvegicus [6])	solubility [7]	Ki (P2Y purinoceptor 1 [8])	Stability (Liver microsome [9])
CC(C)(C)CN1CCC2(CC1)CN(c1ccccc1NC(=O)Nc1ccc(OC(F)(F)F)cc1)c1c(O)ccc(F)c12	70%	78%	920 nM	0.37 nM						
COC(=O)[C@H](c1ccccc1Cl)N1CCc2sccc2C1 [CLOPIDOGREL]					6.2	8.2	67%			
CC(C)(C)CN1CCC2(CC1)CN(c1ccccc1NC(=O)Nc1ccc(OC(F)(F)F)cc1)c1ccc(O)cc12				> 150 nM						
CC(C)(C)CN1CCC2(CC1)CN(c1ccccc1NC(=O)Nc1csc(Cl)n1)c1c(O)ccc(Cl)c12	66%	87%	170 nM	0.03 nM						
CC(C)(C)CN1CCC2(CC1)CN(c1ccccc1NC(=O)Nc1ccc(OC(F)(F)F)cc1)c1c(O)cccc12	87%	80%	1600 nM	0.23 nM				30 µg/mL (≈ 52.8 µM)	4 nM	Unstable
COC(=O)c1ccc(O)c2c1C1(CCN(CC(C)(C)C)CC1)CN2c1ccccc1NC(=O)Nc1ccc(OC(F)(F)F)cc1	57%	48%	700 nM	0.15 nM						
CC(C)(C)CN1CCC2(CC1)CN(c1ccccc1NC(=O)Nc1ccc(OC(F)(F)F)cc1)c1cccc(O)c12				> 150 nM						
CC(C)(C)CN1CCC2(CC1)CN(c1ccccc1NC(=O)Nc1ccc(OC(F)(F)F)cc1)c1c(O)ccc(C(F)(F)F)c12	98%	100%	130 nM	0.14 nM						
